Experimental data from publication PMC3634367 (Biochemistry, 2011).
One block for each molecule: values may come before it. Non-standard residues stand in square brackets, D forms with d. Residues, ends and D or L forms follow the SMILES beside them. pT = C[C@@H](OP(=O)(O)O)[C@H](N)C(=O)O; pS = N[C@@H](COP(=O)(O)O)C(=O)O

Legend:
[1] = molecular target: T1, wt-arr2_1-418 (full-length human arrestin-2) (Homo sapiens, UniProt P49407); experiment: Isothermal titration calorimetry; format: binding
How it was run: (§1)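 Untagged protein from E. coli BL21, purified by ammonium sulfate precipitation, heparin affinity and size exclusion. ITC at 283K in 10 mM NaH2PO4 pH 7.0, 100 mM NaCl: cell arrestin-2 0.01 mM, syringe test peptide 0.5 mM. 13 injections of 15 ul, 210 s apart, up to 2-fold peptide excess. Peptide dilution heats into buffer run as control. Isotherms fitted to one-site, 1:1 model.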

[2] = molecular target: T2, tr-arr2_1-382 (truncated human arrestin-2 mutant) (Homo sapiens, UniProt P49407); experiment: Isothermal titration calorimetry; format: binding
How it was run: as §1

[3] = molecular target: truncated human arrestin-2 mutant comprised of residues 1-382 (tr-arr2_(1-382)) (human) (UniProt P49407); experiment: ITC
[4] = molecular target: wild-type human arrestin-2 (wt-arr2_(1-418)) (human) (UniProt P49407); experiment: ITC
[5] = molecular target: T1, wt-arr2_1-418 (full-length human arrestin-2); experiment: Transferred NOESY NMR of arrestin-peptide mixture, full-length arrestin-2; format: binding; conditions: 0.1 mM wt-arr2_1-418, 1 mM peptide (1:10), pH 6.9-7.1, 10°C, 600 MHz
[6] = molecular target: T2, tr-arr2_1-382 (truncated human arrestin-2 mutant); experiment: Transferred NOESY NMR of arrestin-peptide mixture, truncated arrestin-2; format: binding; conditions: 0.1 mM tr-arr2_1-382, 1 mM peptide (1:10), pH 6.9-7.1, 10°C, 600 MHz
arrestin-2 = conditions: doubly phosphorylated Thr419-ASN439 peptide of CB1 C-terminus; cited from earlier work
[7] = ITC, 283K, 10 mM NaH2PO4 pH 7.0, 100 mM NaCl

T2 sequence (P49407 1-382, change not shown): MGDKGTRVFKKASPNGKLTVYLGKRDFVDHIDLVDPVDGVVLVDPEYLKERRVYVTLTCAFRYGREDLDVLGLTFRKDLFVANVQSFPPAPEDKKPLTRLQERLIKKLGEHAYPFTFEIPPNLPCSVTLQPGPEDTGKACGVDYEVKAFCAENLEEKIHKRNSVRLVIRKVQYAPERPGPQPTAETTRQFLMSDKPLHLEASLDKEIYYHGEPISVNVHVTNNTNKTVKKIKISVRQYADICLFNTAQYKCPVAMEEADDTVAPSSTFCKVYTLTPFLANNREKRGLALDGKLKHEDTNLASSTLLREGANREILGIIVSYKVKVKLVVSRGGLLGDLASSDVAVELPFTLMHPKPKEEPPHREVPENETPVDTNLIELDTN
T1 sequence (P49407 whole entry): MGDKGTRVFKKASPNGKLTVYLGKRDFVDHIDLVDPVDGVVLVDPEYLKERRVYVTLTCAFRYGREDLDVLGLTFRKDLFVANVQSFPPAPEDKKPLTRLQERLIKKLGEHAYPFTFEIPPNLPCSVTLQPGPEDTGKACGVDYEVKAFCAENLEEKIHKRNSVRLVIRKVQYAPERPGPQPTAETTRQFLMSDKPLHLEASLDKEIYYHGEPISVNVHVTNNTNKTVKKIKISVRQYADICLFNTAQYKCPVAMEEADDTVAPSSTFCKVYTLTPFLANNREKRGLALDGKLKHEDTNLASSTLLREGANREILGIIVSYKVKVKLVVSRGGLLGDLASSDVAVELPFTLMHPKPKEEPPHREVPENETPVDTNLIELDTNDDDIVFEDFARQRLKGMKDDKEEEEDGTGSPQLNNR
Chain of truncated human arrestin-2 mutant comprised of residues 1-382 (tr-arr2_(1-382)) (human) (P49407 1-382, change not shown): as the sequence (P49407 1-382, change not shown) above
Chain of wild-type human arrestin-2 (wt-arr2_(1-418)) (human) (P49407 whole entry): as the sequence (P49407 whole entry) above

Kd [1]: ~116 µM | Kd [2]: ~2.2 µM
Molecule: CC[C@H](C)[C@H](NC(=O)[C@H](CCCCN)NC(=O)[C@@H](NC(=O)[C@@H](N)[C@@H](C)O)C(C)C)C(=O)N[C@@H](C)C(=O)N[C@@H](CCCCN)C(=O)N[C@H](C(=O)N[C@H](C(=O)N[C@@H](CCSC)C(=O)N[C@@H](COP(=O)(O)O)C(=O)N[C@H](C(=O)N[C@@H](COP(=O)(O)O)C(=O)N[C@H](C(=O)N[C@@H](CC(=O)O)C(=O)N[C@H](C(=O)N[C@@H](COP(=O)(O)O)C(=O)N[C@@H](C)C(=O)N[C@@H](CCC(=O)O)C(=O)N[C@@H](C)C(=O)N[C@@H](CC(C)C)C(=O)O)[C@@H](C)OP(=O)(O)O)[C@@H](C)O)C(C)C)[C@@H](C)OP(=O)(O)O)C(C)C [CB1^5P454-473] (H-TVKIAKV[pT]M[pS]V[pS]TD[pT][pS]AEAL-OH)

Kd [3]: 2.2 µM | Kd [4]: 116 µM
Molecule: CB1^5P_(454-473), pentaphosphorylated peptide mimicking residues 454-473 of CB1

Molecule: TVKIAKVTMSVSTDTSAEAL [CB1_454-473]
interaction by ITC [1, 7]: no indication of an interaction | interaction by ITC [2, 7]: no indication of an interaction | nOe change on addition of arrestin / interaction [5]: no additional peaks in the nOe spectra compared to the free peptide spectrum suggesting little or no interaction | nOe change on addition of arrestin / interaction [6]: no additional peaks in the nOe spectra compared to the free peptide spectrum suggesting little or no interaction

Molecule: doubly phosphorylated version of a peptide corresponding to residues Thr419-ASN439 of the CB1 C-terminus: doubly phosphorylated peptide corresponding to residues Thr419-ASN439 of the CB1 C-terminus, responsible for desensitization
binding and bound conformation (arrestin-2): binds to arrestin-2 and adopts helical conformations in the vicinity of the phosphorylated residues
